Measured values published in ChEMBL document CHEMBL2401708, “Superior anticancer activity of halogenated chalcones and flavonols over the natural flavonol quercetin” (Eur J Med Chem, 2013).
Activity calls are given as the source filed them. The calls are words filed in the database; no cut-off is given here.

Legend:
HCT-116 [1] = assay: Cytotoxicity against human HCT116 cells assessed as cell viability after 48 hrs by MTT assay; assay type: functional, cell-based; conditions: HCT-116, 48 h
Procedure, shortened: (§1)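 HCT116 cells seeded in 24-well plates two days prior, treated 48 h in fresh complete medium (DMSO ≤0.5% v/v; DMSO-only control); MTT 0.5 mg/ml final added for last hour, formazan dissolved in DMSO:ethanol 50:50, A570 minus A690; viability as % of control; IC50 from 2.5–20 range dose-response; mean ± SEM of 4 independent experiments.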

HCT-116 [2] = assay: Cytotoxicity against human HCT116 cells assessed as cell viability at 15 uM after 48 hrs by MTT assay relative to control; assay type: functional; conditions: HCT-116, 48 h, read-out: Activity; procedure, shortened: as §1
HCT-116 [3] = assay: Cytotoxicity against human HCT116 cells assessed as cell viability at 10 uM after 48 hrs by MTT assay relative to control; assay type: functional; conditions: HCT-116, 48 h, read-out: Activity; procedure, shortened: as §1
HCT-116 [4] = assay: Cell cycle arrest in human HCT116 cells assessed as accumulation at sub-G1 phase at 10 to 15 uM after 48 hrs by flow cytometry analysis; assay type: functional, cell-based
Procedure, shortened: (§2)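 HCT116 cells (RPMI 1640, 6% FBS, 37 °C, 5% CO2) seeded two days ahead, exposed 48 h; floating plus attached cells collected by trypsinization, fixed in 70% ethanol at 4 °C 15 min, stained with PI/RNase A at 37 °C 15 min; ≥40 000 single cells counted by flow cytometry; phases fitted by Watson Pragmatic model; 3 independent experiments.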

HCT-116 [5] = assay: Induction of apoptosis in human HCT116 cells assessed as cleavage of PARP1 at 10 to 15 uM after 48 hrs by Western blot analysis; assay type: functional, cell-based
Procedure, shortened: (§3)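 Cells seeded two days before 48 h exposure; floating and attached cells harvested, lysed in ice-cold RIPA with PMSF, phosphatase and protease inhibitors; 20 µg protein by SDS-PAGE, PVDF transfer, milk blocking, primary antibody (p53 DO-1, p27 C-19, PARP-1 F-2) overnight, HRP secondary, chemiluminescence; band intensity quantified, β-actin loading control.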

HCT-116 [6] = assay: Cell cycle arrest in human HCT116 cells assessed as accumulation at S and G2/M phase at 10 to 15 uM after 48 hrs by flow cytometry analysis; assay type: functional, cell-based; procedure, shortened: as §2
HCT-116 [7] = assay: Cell cycle arrest in human HCT116 cells assessed as accumulation at S and G2/M phase at IC50 after 48 hrs by flow cytometry analysis; assay type: functional, cell-based; procedure, shortened: as §2
HCT-116 [8] = assay: Induction of morphological changes in human HCT116 cells assessed as floating cells at 15 to 100 uM after 48 hrs by microscopic analysis; assay type: functional, cell-based
HCT-116 [9] = assay: Induction of apoptosis in human HCT116 cells assessed as nuclear condensation after 48 hrs by fluorescence microscopic analysis; assay type: functional, cell-based
Procedure, shortened: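 After 48 h exposure, floating and attached cells harvested, fixed in 4% paraformaldehyde 15 min at room temperature, cytospun onto polylysine slides, Hoechst-stained; apoptotic fraction = condensed nuclei over total nuclei, >500 cells per slide counted by fluorescence microscopy; mean ± SEM of ≥3 independent experiments.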

HCT-116 [10] = assay: Cytotoxicity against human HCT116 cells assessed as cell viability at 30 uM after 48 hrs by MTT assay relative to control; assay type: functional; conditions: HCT-116, 48 h, read-out: Activity
Procedure, shortened: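 HCT116 cells grown in RPMI 1640 with 6% FBS, 0.1 mM sodium pyruvate and 10 mM HEPES at 37 °C in 5% CO2, seeded at 70 000 cells/mL two days before treatment. Exposure 48 h in fresh complete medium, DMSO ≤0.5% (v/v), DMSO-only controls. MTT (0.5 mg/ml final) added for the last hour, formazan dissolved in DMSO:ethanol 50:50, A570 minus A690. Viability given as % of control; mean ± SEM of 4 independent experiments; Student's t-test.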

HCT-116 [11] = assay: Cell cycle arrest in human HCT116 cells assessed as accumulation at S and G2/M phase at 15 uM after 48 hrs by flow cytometry analysis; assay type: functional, cell-based; procedure, shortened: as §2
HCT-116 [12] = assay: Cell cycle arrest in human HCT116 cells assessed as increase of p27 expression at 5 to 10 uM after 48 hrs by Western blot analysis; assay type: functional, cell-based; procedure, shortened: as §3
HCT-116 [13] = assay: Induction of morphological changes in human HCT116 cells assessed as floating cells at 10 to 100 uM after 48 hrs by microscopic analysis; assay type: functional, cell-based
HCT-116 [14] = assay: Cell cycle arrest in human HCT116 cells assessed as increase of p53 expression at 5 to 10 uM after 48 hrs by Western blot analysis; assay type: functional, cell-based; procedure, shortened: as §3
HCT-116 [15] = assay: Induction of apoptosis in human HCT116 cells assessed as cleavage of PARP1 at 5 to 10 uM after 48 hrs by Western blot analysis; assay type: functional, cell-based; procedure, shortened: as §3
HCT-116 [16] = assay: Cell cycle arrest in human HCT116 cells assessed as accumulation at S and G2/M phase at 5 to 10 uM after 48 hrs by flow cytometry analysis; assay type: functional, cell-based; procedure, shortened: as §2
HCT-116 [17] = assay: Cell cycle arrest in human HCT116 cells assessed as accumulation at sub-G1 phase at 5 to 10 uM after 48 hrs by flow cytometry analysis; assay type: functional, cell-based; procedure, shortened: as §2

Row | Compound | IC50 (HCT-116 [1]) [µM] | viability at 15 µM (HCT-116 [2]) [%] | viability at 10 µM (HCT-116 [3]) [%] | other results
1 | O=c1c(O)c(-c2cccc(F)c2)oc2ccccc12 | 13 | 45.9 | 60.9 | 
2 | Cc1ccc(-c2oc3ccccc3c(=O)c2O)cc1 |  | 59.3 |  | 
3 | O=C(/C=C/c1ccc(Cl)cc1)c1ccccc1O | 20.9 | 69.1 | 84.8 | 
4 | Cc1cccc(-c2oc3ccccc3c(=O)c2O)c1 |  | 38.7 |  | 
5 | O=C(/C=C/c1cccc(F)c1)c1ccccc1O | 14.5 | 45.3 | 90.2 | 
6 | O=C(/C=C/c1cccc(Br)c1)c1ccccc1O | 10.9 | 29.6 | 48.4 | Activity (HCT-116 [4]): Active; Activity (HCT-116 [5]): Active; Activity (HCT-116 [6]): Active; Activity (HCT-116 [7]): Active; Activity (HCT-116 [8]): Active; Activity (HCT-116 [9]): Dose-dependent effect
7 | COc1ccc(OC)c(-c2oc3ccccc3c(=O)c2O)c1 |  | 76.6 |  | 
8 | O=C(/C=C/c1cccc(Cl)c1)c1ccccc1O | 13.2 | 37.5 | 75.8 | 
9 | O=C(/C=C/c1ccc(F)cc1)c1ccccc1O | 20.5 | 74.9 | 85.2 | 
10 | O=c1c(O)c(-c2ccc(Cl)cc2)oc2ccccc12 | 6.8 | 38 | 40.8 | 
11 | O=c1c(O)c(-c2ccccc2)oc2ccccc12 [FLAVONOL] |  | 64.6 |  | 
12 | COc1cc(OC)c(/C=C/C(=O)c2ccccc2O)c(OC)c1 |  | 91.1 |  | 
13 | Cc1cccc(/C=C/C(=O)c2ccccc2O)c1 |  | 85.9 |  | 
14 | COc1ccc(/C=C/C(=O)c2ccccc2O)cc1 |  | 89.1 |  | 
15 | COc1ccc(-c2oc3ccccc3c(=O)c2O)cc1OC [3-HYDROXY-3',4'-DIMETHOXYFLAVONE] |  | 78.1 |  | 
16 | COc1cccc(/C=C/C(=O)c2ccccc2O)c1 |  | 89.6 |  | 

Row | Compound | IC50 (HCT-116 [1]) [µM] | viability at 15 µM (HCT-116 [2]) [%] | viability at 10 µM (HCT-116 [3]) [%] | other results
17 | O=c1c(O)c(-c2ccc(O)c(O)c2)oc2cc(O)cc(O)c12 [QUERCETIN] |  |  |  | viability at 30 µM (HCT-116 [10]): 59.7%
18 | O=c1c(O)c(-c2ccc(F)cc2)oc2ccccc12 | 14.4 | 49.2 | 61.1 | 
19 | COc1ccc(-c2oc3ccccc3c(=O)c2O)cc1 |  | 96 |  | 
20 | O=C(/C=C/c1ccccc1)c1ccccc1O [2'-HYDROXYCHALCONE] |  | 91.7 |  | 
21 | O=c1c(O)c(-c2cccc(Br)c2)oc2ccccc12 | 7.5 | 29.2 | 37.6 | 
22 | O=C(/C=C/c1ccc(C(F)(F)F)cc1)c1ccccc1O |  | 85.1 |  | Activity (HCT-116 [11]): inactive; Activity (HCT-116 [8]): Active
23 | COc1cccc(/C=C/C(=O)c2ccccc2O)c1O |  | 84.7 |  | 
24 | COc1cc(-c2oc3ccccc3c(=O)c2O)cc(OC)c1OC |  | 70 |  | 
25 | COc1ccccc1-c1oc2ccccc2c(=O)c1O |  | 89.1 |  | 
26 | Cc1ccc(/C=C/C(=O)c2ccccc2O)cc1 |  | 89.1 |  | 
27 | O=c1c(O)c(-c2ccc(Br)cc2)oc2ccccc12 | 4.6 | 29.2 | 32.8 | Activity (HCT-116 [12]): Active; Activity (HCT-116 [13]): Active; Activity (HCT-116 [7]): Active; Activity (HCT-116 [14]): Active; Activity (HCT-116 [15]): Active; Activity (HCT-116 [16]): Active; Activity (HCT-116 [9]): Dose-dependent effect; Activity (HCT-116 [17]): Active
28 | O=c1c(O)c(-c2cccc(Cl)c2)oc2ccccc12 | 8.1 | 32.9 | 43.8 | 
29 | COc1cccc(-c2oc3ccccc3c(=O)c2O)c1 |  | 39.5 |  | 
30 | O=C(/C=C/c1ccc(Br)cc1)c1ccccc1O | 19.1 | 68.4 | 85.5 | 
31 | COc1cc(/C=C/C(=O)c2ccccc2O)cc(OC)c1OC |  | 83.7 |  | 
